Screens as filed in PubChem.
SUMO1-SIM PPI: alters human SUMO1 binding to SIM partners. P63165. SUMO1 binding to a labelled peptide, TR-FRET, 1 h. inhibition, % at 20 µM. actives 0.33% (n = 360,000). AID 602429; in the data active = inhibition above about 37%
Scp1 inh: inhibitors of human Scp-1 phosphatase; Q9GZU7; Recombinant Scp1, phosphopeptide, malachite green phosphate absorbance; inhibition, % at 20 µM; actives 0.88% (n = 340,000);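 active = inhibition above about 50% at 20 µM, limit read from the data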;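 also: plate controls were DMSO wells with enzyme for no effect and wells lacking enzyme for full effect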
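assay system = SCP-1 phosphatase catalytic domain, residues 76-261 | buffer or medium = 50 mM Tris acetate pH 5.5, 0.005% Tween-20, 10 mM MgCl2 | incubation = enzyme reaction 45 min at room temperature, colour 5 min, stabilisation 30 min | signal = Phosphate-binding colour reagent, absorbance read at 630 nm | measure = % inhibition at 20 µM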
FAS-TE inh: FAS thioesterase (human) inhibition; P49327; recombinant FAS-TE, OMFH fluorogenic substrate, fluorescence endpoint; inhibition, % at 15 µM; actives 0.67% (n = 360,000);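 active = compounds whose normalised, plate-corrected inhibition of enzyme fluorescence in the single-dose primary screen is 50% or more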;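 also: 0% = DMSO with enzyme and 100% = substrate without enzyme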
LMPTP inh: LMPTP (human) inhibition | P24666 | recombinant LMPTP-A, OMFP fluorogenic substrate, fluorescence intensity | inhibition, % at 20 µM | actives 0.22% (n = 360,000);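 active = compounds that cut the enzyme signal by at least half of the control window in the single-dose screen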;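 also: plate controls were DMSO wells with enzyme plus substrate for no effect and substrate without enzyme for full effect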
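Buffer or medium: Bis-Tris pH 6.0, DTT, detergent; Assay system: LMPTP-A enzyme; Quantity: 0.625 nM enzyme; Detection: endpoint fluorescence intensity; Times: 50 min dark incubation at room temperature; Controls: substrate-only low control, DMSO enzyme-plus-substrate high control; Doses: single 20 µM dose; Read-out: percent inhibition versus substrate-only and uninhibited controls; Reagent: 400 µM OMFP.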
STEP block: inhibitors of human striatal-enriched phosphatase STEP | P54829 | recombinant STEP, OMFP fluorogenic substrate, fluorescence | inhibition, % at 20 µM | actives 0.25% (n = 360,000) | AID 588621;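 active = inhibition at 20 µM, scaled per plate between control wells, above about 37%, limit read from the data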;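 also: 0% = DMSO with enzyme and substrate and 100% = substrate only without enzyme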
Target sequence (P54829 whole entry, looked up): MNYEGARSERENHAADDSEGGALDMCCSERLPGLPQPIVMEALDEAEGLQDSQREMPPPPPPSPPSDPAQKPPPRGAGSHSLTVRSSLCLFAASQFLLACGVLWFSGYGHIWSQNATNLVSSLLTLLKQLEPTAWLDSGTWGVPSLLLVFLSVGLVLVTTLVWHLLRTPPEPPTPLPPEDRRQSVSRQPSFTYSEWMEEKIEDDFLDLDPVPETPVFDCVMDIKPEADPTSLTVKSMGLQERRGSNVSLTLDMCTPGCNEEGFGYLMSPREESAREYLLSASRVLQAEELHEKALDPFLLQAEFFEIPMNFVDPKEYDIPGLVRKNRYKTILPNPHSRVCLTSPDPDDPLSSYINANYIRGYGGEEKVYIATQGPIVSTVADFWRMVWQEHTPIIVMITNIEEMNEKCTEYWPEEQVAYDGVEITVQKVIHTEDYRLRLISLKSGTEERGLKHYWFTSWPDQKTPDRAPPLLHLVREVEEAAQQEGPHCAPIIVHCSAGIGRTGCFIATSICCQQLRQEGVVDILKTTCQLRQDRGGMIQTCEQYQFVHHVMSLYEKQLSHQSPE
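Test system: STEP tyrosine phosphatase / Reagent: OMFP at 25 µM / Doses: 20 µM, 1% DMSO / Read-out: percent inhibition scaled to no-enzyme and uninhibited-enzyme controls, plate-pattern corrected / Detection: FITC-channel fluorescence of OMFP product / Medium: Bis-Tris buffer pH 6.0, 2.5 mM DTT, 0.005% Tween 20 / Schedule: 20 min at room temperature, dark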
FAS-TE conf: FAS thioesterase (human) inhibition, confirmation | recombinant FAS-TE, OMFH fluorogenic substrate, fluorescence | inhibition, % at 15 µM | shares compounds with FAS-TE inh | AID 624325 | actives 45% (n = 2,300);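 active = compounds inhibiting the enzyme by at least 50% at 15 µM in any one of the replicates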;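 also: 0% = enzyme with DMSO only and 100% = wells lacking enzyme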
* = called active by the depositor. Rows were chosen to be rich in hits. Some 1.9% of all compounds tested hit in one or more screens of this group.

Screening C(=NNc1ccc2ccccc2n1)c1ccccn1 returned SUMO1-SIM PPI -21, FAS-TE inh 9, LMPTP inh 4 and STEP block -2.
`Cc1ccc2c(c1)[C@H]1[C@H](CO2)[C@H](c2ccccc2)[C@]2(C)C(=O)Nc3ccc(Cl)cc3C(=O)N12` gave SUMO1-SIM PPI -34, Scp1 inh -9, FAS-TE inh 33, LMPTP inh 2 and STEP block 0.
Screening O=C(NC1CCCC1)C(c1c[nH]c2ccccc12)N(C(=O)Cn1nnc(-c2ccc(Cl)cc2)n1)c1ccccc1 (configuration not stated) returned SUMO1-SIM PPI 4, Scp1 inh -2, FAS-TE inh 64*, LMPTP inh 0, STEP block 1 and FAS-TE conf 30.
CN(Cc1ccccc1)C(=O)COC(=O)c1cc(Cl)nc(Cl)c1 was read as SUMO1-SIM PPI -3, Scp1 inh -4, FAS-TE inh 51*, LMPTP inh 0, STEP block 3 and FAS-TE conf 64*.
COc1ccc(C(=O)OCC(=O)NCc2ccc3c(c2)OCO3)cc1[N+](=O)[O-] was read as SUMO1-SIM PPI -25, Scp1 inh -13, FAS-TE inh 50*, LMPTP inh 0, STEP block 1 and FAS-TE conf 1.
For CC(C)n1ncc2c(C(=O)Nc3cccc(C#N)c3)cc(C3CC3)nc21 the results were SUMO1-SIM PPI 15, Scp1 inh -8, FAS-TE inh 37, LMPTP inh 2 and STEP block -2.
`Cc1c(Br)c([N+](=O)[O-])nn1CC(=O)N1CCc2ccccc2C1` gave SUMO1-SIM PPI -14, Scp1 inh -10, FAS-TE inh 64*, LMPTP inh -2, STEP block 0 and FAS-TE conf 59*.
For CCn1cc(C(=O)NC(C)CCc2ccccc2)c(=O)c2cc(S(=O)(=O)N(C)C)ccc21 (configuration not stated) the results were SUMO1-SIM PPI 2, Scp1 inh -8, FAS-TE inh 63*, LMPTP inh -1, STEP block -1 and FAS-TE conf 28.
Cc1cc2c(NC(=O)Nc3ccc(F)cc3)cccc2nn1 was read as SUMO1-SIM PPI -23, Scp1 inh 2, FAS-TE inh 0, LMPTP inh -2 and STEP block -3.
Screening Cc1ccccc1-c1nc(CN(C)C(C)c2ccon2)c(C)o1 (configuration not stated) returned SUMO1-SIM PPI -1, Scp1 inh -7, FAS-TE inh -2, LMPTP inh -1 and STEP block 1.
Screening Cc1cc(S(=O)(=O)ON2C(=O)c3ccccc3C2=O)ccc1F returned SUMO1-SIM PPI -4, Scp1 inh -2, FAS-TE inh 82*, LMPTP inh -2, STEP block 0 and FAS-TE conf 79*.
O=C(/C=C/c1cccc([N+](=O)[O-])c1)N1CCN(c2ccc(F)cc2)CC1 was read as SUMO1-SIM PPI -20, Scp1 inh -11, FAS-TE inh 80*, LMPTP inh 0, STEP block 4 and FAS-TE conf 81*.
Screening Cc1c(Cl)c([N+](=O)[O-])nn1CCCC(=O)Nc1cc(Oc2ccccc2)cc([N+](=O)[O-])c1 returned SUMO1-SIM PPI -14, Scp1 inh -16, FAS-TE inh 53*, LMPTP inh 4, STEP block -2 and FAS-TE conf 10.
Cc1cc(C)c(S(=O)(=O)N2CCN(C(=O)CCn3nc(C)c(C)c3C)CC2)c(C)c1 was read as SUMO1-SIM PPI 0, Scp1 inh 7, FAS-TE inh -6, LMPTP inh 0 and STEP block -3.
CC(=O)[C@@]1(O)[C@H](C)CC2C3CC=C4CC(OP(=O)(O)O)CC[C@]4(C)C3CC[C@@]21C (some centres not stated) was read as SUMO1-SIM PPI -6, Scp1 inh 30, FAS-TE inh 0, LMPTP inh 1 and STEP block 6.
`O=S(=O)(c1ccc(Oc2ccc(S(=O)(=O)N(CCO)CCO)cc2)cc1)N(CCO)CCO` gave SUMO1-SIM PPI -1, Scp1 inh -6, FAS-TE inh -13, LMPTP inh -1 and STEP block 0.
